Data: ChEMBL document CHEMBL4602627, “Further exploration of the structure-activity relationship of imidazoquinolines; identification of potent C7-substituted imidazoquinolines” (Bioorg Med Chem Lett, 2020)
Calls of active or inactive are those of the source. The calls are words filed in the database; no cut-off is given here.

Assays:
[1] = biological target: T1, Toll-like receptor 7/8 (Canis lupus familiaris) (UniProt A1XC23+H6BA89); experiment: Agonist activity at TLR7/8 in dog PBMC assessed as IL-12 secretion at 20 uM after 29 hrs by ELISA (reference value: 18 +/- 8 pg/ml); assay type: cell-based
In short: (§1)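 Canine PBMCs (2 × 10^6 cells/mL) were incubated with agonist at 20 µM for 29 h. TNFα, IL-12, IL-6, IL-10, IL-2 and IFNγ in the medium were measured by ELISA, in triplicate. Vehicle was 1% DMSO in water.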

[2] = biological target: T2, Toll-like receptor 8 (Homo sapiens) (UniProt Q9NR97); experiment: Agonist activity at human TLR8 expressed in HEK-Blue cells assessed as induction of NFkappaB activation by measuring increase in SEAP level by SEAP reporter gene-based UV-vis absorbance method relative to resiquimod; assay type: cell-based
T2 sequence (whole entry): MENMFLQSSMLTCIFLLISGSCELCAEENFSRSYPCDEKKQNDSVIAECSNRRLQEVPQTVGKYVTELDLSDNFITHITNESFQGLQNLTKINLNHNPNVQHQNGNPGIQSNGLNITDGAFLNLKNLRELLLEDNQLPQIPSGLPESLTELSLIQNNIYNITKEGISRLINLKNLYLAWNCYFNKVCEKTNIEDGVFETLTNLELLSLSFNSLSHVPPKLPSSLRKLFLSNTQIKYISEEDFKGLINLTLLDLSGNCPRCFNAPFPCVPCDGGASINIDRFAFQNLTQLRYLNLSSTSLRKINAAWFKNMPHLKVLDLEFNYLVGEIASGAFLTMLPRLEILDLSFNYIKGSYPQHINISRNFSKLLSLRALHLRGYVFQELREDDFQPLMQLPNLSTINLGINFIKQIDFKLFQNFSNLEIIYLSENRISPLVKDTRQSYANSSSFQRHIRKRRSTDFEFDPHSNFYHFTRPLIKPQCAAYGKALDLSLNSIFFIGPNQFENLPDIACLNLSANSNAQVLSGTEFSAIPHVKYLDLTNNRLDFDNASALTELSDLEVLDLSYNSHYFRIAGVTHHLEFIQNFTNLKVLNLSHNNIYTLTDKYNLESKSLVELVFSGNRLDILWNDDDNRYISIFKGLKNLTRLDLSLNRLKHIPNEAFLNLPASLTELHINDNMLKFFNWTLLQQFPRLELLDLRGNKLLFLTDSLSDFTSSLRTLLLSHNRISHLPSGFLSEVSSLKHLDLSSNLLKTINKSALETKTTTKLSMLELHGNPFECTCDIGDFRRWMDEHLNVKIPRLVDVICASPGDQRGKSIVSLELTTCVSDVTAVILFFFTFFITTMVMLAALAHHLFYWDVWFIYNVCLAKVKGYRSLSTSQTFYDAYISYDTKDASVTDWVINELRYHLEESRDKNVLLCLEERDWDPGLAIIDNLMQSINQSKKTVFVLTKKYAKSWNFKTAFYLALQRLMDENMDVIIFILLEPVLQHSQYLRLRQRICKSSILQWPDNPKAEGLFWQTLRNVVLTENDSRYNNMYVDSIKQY

[3] = biological target: T3, Toll-like receptor 7 (Homo sapiens) (UniProt Q9NYK1); experiment: Agonist activity at human TLR7 expressed in HEK-Blue cells assessed as induction of NFkappaB activation by measuring increase in SEAP level by SEAP reporter gene-based UV-vis absorbance method relative to resiquimod; assay type: cell-based
T3 sequence (whole entry): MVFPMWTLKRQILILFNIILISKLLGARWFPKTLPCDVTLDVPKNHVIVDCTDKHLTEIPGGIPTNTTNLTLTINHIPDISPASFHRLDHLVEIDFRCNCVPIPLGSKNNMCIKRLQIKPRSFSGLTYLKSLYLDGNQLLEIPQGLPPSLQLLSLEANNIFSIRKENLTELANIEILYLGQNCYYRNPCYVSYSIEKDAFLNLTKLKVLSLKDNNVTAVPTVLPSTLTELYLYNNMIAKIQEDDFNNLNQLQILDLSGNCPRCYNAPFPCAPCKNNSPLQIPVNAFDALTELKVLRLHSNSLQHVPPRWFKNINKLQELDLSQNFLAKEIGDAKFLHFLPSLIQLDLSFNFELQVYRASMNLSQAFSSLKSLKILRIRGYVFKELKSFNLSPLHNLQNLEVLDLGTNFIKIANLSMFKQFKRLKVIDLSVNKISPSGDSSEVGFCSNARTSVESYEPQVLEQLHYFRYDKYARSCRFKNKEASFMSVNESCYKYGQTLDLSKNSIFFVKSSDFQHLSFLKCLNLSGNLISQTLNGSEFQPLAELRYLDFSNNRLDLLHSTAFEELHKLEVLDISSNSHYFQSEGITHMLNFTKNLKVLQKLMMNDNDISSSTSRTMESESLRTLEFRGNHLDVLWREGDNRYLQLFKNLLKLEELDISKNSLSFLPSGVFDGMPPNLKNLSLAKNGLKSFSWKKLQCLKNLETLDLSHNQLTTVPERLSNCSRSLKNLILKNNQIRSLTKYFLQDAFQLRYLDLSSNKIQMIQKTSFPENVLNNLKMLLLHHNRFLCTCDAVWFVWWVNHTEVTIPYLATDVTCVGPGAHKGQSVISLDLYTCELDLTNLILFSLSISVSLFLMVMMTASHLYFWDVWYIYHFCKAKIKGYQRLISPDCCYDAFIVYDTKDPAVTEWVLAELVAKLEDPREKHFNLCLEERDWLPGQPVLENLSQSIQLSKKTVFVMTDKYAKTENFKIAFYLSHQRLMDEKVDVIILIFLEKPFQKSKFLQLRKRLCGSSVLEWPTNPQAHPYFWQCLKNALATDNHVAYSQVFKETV

[4] = biological target: T1, Toll-like receptor 7/8 (Canis lupus familiaris); experiment: Agonist activity at TLR7/8 in dog PBMC assessed as maximal increase in TNFalpha secretion at 20 uM after 30 to 48 hrs by ELISA; assay type: cell-based
[5] = biological target: T1, Toll-like receptor 7/8 (Canis lupus familiaris); experiment: Agonist activity at TLR7/8 in dog PBMC assessed as IL-10 secretion at 20 uM after 29 hrs by ELISA (reference value: 33 +/- 16 pg/ml); assay type: cell-based; in short: as §1
[6] = biological target: T1, Toll-like receptor 7/8 (Canis lupus familiaris); experiment: Agonist activity at TLR7/8 in dog PBMC assessed as increase in IL-12 secretion at 20 uM measured over 29 hrs by ELISA
[7] = biological target: T1, Toll-like receptor 7/8 (Canis lupus familiaris); experiment: Agonist activity at TLR7/8 in dog PBMC assessed as IL-6 secretion at 20 uM after 29 hrs by ELISA (reference value: 310 +/- 90 pg/ml); assay type: cell-based; in short: as §1
[8] = biological target: T1, Toll-like receptor 7/8 (Canis lupus familiaris); experiment: Agonist activity at TLR7/8 in dog PBMC assessed as TNFalpha secretion at 20 uM after 29 hrs by ELISA (reference value: 8 +/- 2 pg/ml); assay type: cell-based; in short: as §1
[9] = biological target: T1, Toll-like receptor 7/8 (Canis lupus familiaris); experiment: Agonist activity at TLR7/8 in dog PBMC assessed as increase in IFN-gamma secretion at 20 uM measured over 29 hrs by ELISA
[10] = Solubility of the compound at >100 uM; assay type: physicochemical
[11] = biological target: T1, Toll-like receptor 7/8 (Canis lupus familiaris); experiment: Agonist activity at TLR7/8 in dog PBMC assessed as IFNgamma secretion at 20 uM after 29 hrs by ELISA (reference value: 0.4 +/- 0.7 pg/ml); assay type: cell-based; in short: as §1
[12] = biological target: T1, Toll-like receptor 7/8 (Canis lupus familiaris); experiment: Agonist activity at TLR7/8 in dog PBMC assessed as increase in TNFalpha secretion at 20 uM measured over 29 hrs by ELISA
[13] = biological target: T1, Toll-like receptor 7/8 (Canis lupus familiaris); experiment: Agonist activity at TLR7/8 in dog PBMC assessed as IL-2 secretion at 20 uM after 29 hrs by ELISA (reference value: 47 +/- 20 pg/ml); assay type: cell-based; in short: as §1
[14] = biological target: T1, Toll-like receptor 7/8 (Canis lupus familiaris); experiment: Agonist activity at TLR7/8 in dog PBMC assessed as maximal increase in IFN-gamma secretion at 20 uM after 30 to 48 hrs by ELISA; assay type: cell-based
[15] = biological target: T3, Toll-like receptor 7 (Homo sapiens); experiment: Agonist activity at human TLR7 expressed in HEK-Blue cells assessed as induction of NFkappaB activation by measuring increase in SEAP level by SEAP reporter gene-based UV-vis absorbance method relative to imiquimod; assay type: cell-based
[16] = biological target: T1, Toll-like receptor 7/8 (Canis lupus familiaris); experiment: Agonist activity at TLR7/8 in dog PBMC assessed as maximal increase in IL-12 secretion at 20 uM after 30 to 48 hrs by ELISA; assay type: cell-based

Compound | Activity [1] | fold change (FC) [2] | fold change (FC) [3] | Activity [4] | Activity [5] | Activity [6] | Activity [7] | Activity [8] | Activity [9] | solubility [10] | Activity [11] | Activity [12] | Activity [13] | Activity [14] | fold change (FC) [15] | Activity [16]
CCCCc1nc2c(N)nc3cc(C#N)ccc3c2n1CC(C)C | 920 pg/mL |  |  | Active | 37 pg/mL | Active | 350 pg/mL | 10 pg/mL | Active | Insoluble | 13 pg/mL | Active | 60 pg/mL | Active |  | Active
CCCCc1nc2c(N)nc3cc(OC)ccc3c2n1CC(C)C | 746 pg/mL |  |  | Active | 37 pg/mL | Active | 500 pg/mL | 49 pg/mL |  | Insoluble | 0 pg/mL | Active | 30 pg/mL | Active |  | Active
CCCCc1nc2c(N)nc3cc(Cl)ccc3c2n1CC(C)C | 760 pg/mL |  |  | Active | 14 pg/mL | Active | 240 pg/mL | 91 pg/mL | Active | Insoluble | 7 pg/mL | Active | 63 pg/mL | Active |  | Active
CC(C)Cn1cnc2c(N)nc3ccccc3c21 [IMIQUIMOD] | 1200 pg/mL |  |  | Active | 16 pg/mL | Active | 300 pg/mL | 25 pg/mL | Active | Insoluble | 18 pg/mL | Active | 85 pg/mL | Active |  | Active
CCCCc1nc2c(N)nc3cc(C#N)ccc3c2n1CC(C)(C)O | 418 pg/mL |  |  | Active | 14 pg/mL | Active | 290 pg/mL | 44 pg/mL | Active | Insoluble | 12 pg/mL | Active | 45 pg/mL | Active |  | Active
CCOCc1nc2c(N)nc3cc(C#N)ccc3c2n1CC(C)C | 190 pg/mL |  |  | Active | 6 pg/mL | Active | 71 pg/mL | 7 pg/mL | Active | Insoluble | 4 pg/mL |  | 57 pg/mL | Active |  | Active

Continued, values first:

Activity [1] | fold change (FC) [2] | fold change (FC) [3] | Activity [4] | Activity [5] | Activity [6] | Activity [7] | Activity [8] | Activity [9] | solubility [10] | Activity [11] | Activity [12] | Activity [13] | Activity [14] | fold change (FC) [15] | Activity [16] | Compound
1700 pg/mL | < 4 | < 2 | Active | 7 pg/mL | Active | 230 pg/mL | 22 pg/mL | Active | Insoluble | 13 pg/mL | Active | 55 pg/mL | Active | < 100 | Active | CCCCc1nc2c(N)nc3cc(Cl)ccc3c2n1CC(C)(C)O
2800 pg/mL |  |  | Active | 21 pg/mL | Active | 380 pg/mL | 190 pg/mL | Active | Insoluble | 26 pg/mL | Active | 120 pg/mL | Active |  | Active | CCOCc1nc2c(N)nc3ccccc3c2n1CC(C)(C)O [RESIQUIMOD]
781 pg/mL |  |  | Active | 20 pg/mL | Active | 280 pg/mL | 114 pg/mL | Active | Insoluble | 5 pg/mL | Active | 50 pg/mL | Active |  | Active | CCOCc1nc2c(N)nc3cc(Cl)ccc3c2n1CC(C)C
13 pg/mL |  |  | Active | 6 pg/mL |  | 214 pg/mL | 80 pg/mL |  | Insoluble | 0.2 pg/mL | Active | 46 pg/mL |  |  | Active | CCOCc1nc2c(N)nc3cc(C#N)ccc3c2n1CC(C)(C)O
1900 pg/mL |  |  | Active | 12 pg/mL | Active | 320 pg/mL | 70 pg/mL | Active | Insoluble | 16 pg/mL | Active | 76 pg/mL | Active |  | Active | CCOCc1nc2c(N)nc3cc(Cl)ccc3c2n1CC(C)(C)O
